According to ChEMBL document CHEMBL1275307, “Design, synthesis and biological evaluation of 1,3,4-oxadiazole derivatives” (2010):

Tests used:
Type in all cases: functional
Escherichia coli = assay: Antimicrobial activity against Escherichia coli MTCC 443 after 24 hrs by disk diffusion method
Outline: (§1)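 Paper discs (6.25 mm diameter; Whatman no.1, dry-heat sterilized 140 °C, 1 h) soaked in test compound at a known concentration, placed on nutrient agar seeded with organism; solvent and growth controls plus ciprofloxacin standard included. Plates inverted, incubated 24 h at 37 °C; inhibition zone diameters measured and compared with controls.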

Staphylococcus aureus = assay: Antimicrobial activity against Staphylococcus aureus ATCC 25923 after 24 hrs by disk diffusion method; outline: as §1
[1] = test system: Staphylococcus epidermidis; assay: Antimicrobial activity against Staphylococcus epidermidis ATCC 12228 after 24 hrs by disk diffusion method; outline: as §1

| Compound | inhibition zone (IZ) (Escherichia coli) [mm] | inhibition zone (IZ) (Staphylococcus aureus) [mm] | inhibition zone (IZ) [1] [mm] |
| --- | --- | --- | --- |
| S=c1[nH]nc(-c2ccccc2)o1 | 20 | 22 | 18 |
| CC(=O)Oc1ccccc1-c1nnc(S)o1 | 25 | 24 | 26 |
| Cc1ccc(-c2nnc(S)o2)cc1 | 19 | 20 | 16 |
| Sc1nnc(-c2cccnc2)o1 | 21 | 25 | 26 |
| Cc1ccc(-c2nnc(-c3ccccc3O)o2)cc1 | 19 | 20 | 22 |
| Cc1ccccc1-c1nnc(-c2ccccc2O)o1 | 23 | 23 | 24 |
| Oc1ccccc1-c1nnc(-c2ccccc2)o1 | 19 | 21 | 18 |
| c1ccc(-c2nnc(-c3cccnc3)o2)cc1 | 24 | 24 | 25 |
| Oc1ccccc1-c1nnc(Cc2ccc3ccccc3c2)o1 | 21 | 23 | 25 |
| Oc1ccccc1-c1nnc(S)o1 | 18 | 24 | 22 |
| O=C(O)c1cn(C2CC2)c2cc(N3CCNCC3)c(F)cc2c1=O [CIPROFLOXACIN] |  | 29 | 30 |
